Published values of several laboratories.
Lines come from different studies, so protocols differ.
INSR: Insulin receptor (INSR, Homo sapiens, UniProt P06213)

CNC(=O)c1ccccc1Nc1cc(Nc2ccc(N3CCOCC3)cc2OC)ncc1C(F)(F)F — inhibition (INSR; enzyme activity; inhibitor; 1 µM): > 50%
N#CC1(c2ccccn2)CCN(Cc2cc(C(=O)N3CCCC3)c(=O)n3ccccc23)CC1 — remaining binding (INSR; cell-free assay; competition with immobilised ligand; 1 µM): 88%
CC/C(=N\NC(=O)NCc1cccc(O)c1)c1ccc(O)c(C)c1O — inhibition (INSR; enzyme activity; inhibitor; 0.1 µM): 0.1%
FC(F)(F)c1ccc2c(c1)nc(-c1cccnc1)n2C1CC1 — remaining binding (INSR; cell-free assay; competition with immobilised ligand; 1 µM): 100%
O=C1NC(=O)c2cc(Nc3ccc(F)cc3)c(Nc3ccc(F)cc3)cc21 — remaining signal (INSR; cell-free assay; 0.5 µM): 98.3%
Cc1ccc(C(=O)NCc2ccsc2)cc1C#Cc1cn(C(C)C)c2ncnc(N)c12 — activity vs control (Insulin receptor, phosphorylated (INSR, Homo sapiens, UniProt P06213); enzyme activity; inhibitor; 1 µM): 95%
Cc1ccc(Nc2nccc(N(C)c3ccc4c(C)n(C)nc4c3)n2)cc1S(N)(=O)=O — inhibition (INSR; enzyme activity; inhibitor; 10 µM): 27%
CN(C)C1CCN(CC#Cc2nn(C3CCCC3)c3nc(NCc4ccccc4)ncc23)C1 (stereo not drawn) — inhibition (INSR; enzyme activity; inhibitor; FRET; 1 µM): 8%
O=C(CSc1nc2nccnc2c(=O)n1CCc1ccccc1)Nc1nccs1 — inhibition (INSR; enzyme activity; inhibitor; 10 µM): 5%
O=C(O)[C@H]1[C@H](Cn2nnc3ccccc3c2=O)CC[C@@H]1C(=O)c1ccc(OCCC2CCOCC2)cc1 — remaining binding (INSR; cell-free assay; competition with immobilised ligand; 1 µM): 78%
CN1CC(Oc2cnc(C#N)cc2-c2ccn3nc(NC(=O)C4CC4)cc3c2)C1 — inhibition (INSR; enzyme activity; inhibitor; 1 µM): -2%
CN(c1ncccc1CNc1nc(Nc2ccc3c(c2)CC(=O)N3)ncc1C(F)(F)F)S(C)(=O)=O — inhibition (INSR; enzyme activity; inhibitor; 1 µM): 57.2%
C[C@@H]1CCN(C(=O)CC#N)C[C@@H]1N(C)c1ncnc2[nH]ccc12 — remaining signal (INSR; cell-free assay; 0.5 µM): 101%
COc1cc2ncnc(Nc3ccc(Oc4ccccc4)cc3C)c2cc1OC — inhibition (INSR; enzyme activity; inhibitor; 1 µM): -1%
O=C1Nc2ccc(Cl)cc2C1=Cc1cc(Cl)c(O)c(Cl)c1 — remaining signal (INSR; cell-free assay; 0.5 µM): 99.2%
CNCc1ccc(-c2cc(-c3nc(-c4ccc(S(=O)(=O)C(C)C)cc4)cnc3N)on2)cc1 — inhibition (INSR; enzyme activity; inhibitor; 0.4 µM): 0%
CSc1cccnc1N1CCN(Cc2nc3ccccc3[nH]2)CC1 — remaining binding (INSR; cell-free assay; competition with immobilised ligand; 1 µM): 85%
Nc1ncnc2occ(-c3ccc(NC(=O)Nc4cc(C(F)(F)F)ccc4F)cc3)c12 — remaining signal (INSR; cell-free assay; 20 µM): 3.2%
CC(C)(O)c1cncc(-c2nc3ccc(F)cc3n2C2CC2)c1 — remaining binding (INSR; cell-free assay; competition with immobilised ligand; 1 µM): 100%
Cc1cc(NC(=O)c2cccc3cc(-c4cccc5[nH]nc(N)c45)ccc23)ccc1F — activity vs control (INSR; enzyme activity; inhibitor; 0.1 µM): 107%
CO[C@@H](C)c1c(Nc2ccc([C@H](N(C)C(=O)C3CCS(=O)(=O)CC3)C(F)(F)F)cc2)cnc2cc(Cl)nn12 — remaining binding (INSR; cell-free assay; competition with immobilised ligand; 1 µM): 87%
COc1cc(/C=C/C(=O)CC(=O)/C=C/c2ccc(O)c(OC)c2)ccc1O — activity vs control (INSR; enzyme activity; inhibitor; 1 µM): 46%
O=C(NC[C@@H]1[C@H]2CN(C(=O)OCc3cc(C(F)(F)F)cc(C(F)(F)F)c3)C[C@@H]12)c1ccc2[nH]nnc2c1 — remaining binding (INSR; cell-free assay; competition with immobilised ligand; 1 µM): 83%
CNC(=O)c1cc(Oc2ccc(NC(=O)Nc3ccc(Cl)c(C(F)(F)F)c3)cc2)ccn1 — inhibition (INSR; enzyme activity; inhibitor; 0.3 µM): 3%
